Compounds with a hit are over-represented: about 1.9% of the library has one in this group of screens.
DENV2 CPE = DENV2-induced cell death inhibition; DENV2-infected cells, cytopathic effect rescue, plate reader; CPE inhibition, % at 9.99 µM; actives 1.7% (n = 350,000); AID 651640; in the data active = CPE inhibition above about 20%, passing the limit was not always enough; inconclusive = no clear call, values can overlap the other calls; tested in BHK-21 cells
PGC1a acetyl inh = lowers PGC1a acetylation signal in U2OS cells; actives 0.17% (n = 350,000); inhibition, % at 15.6 µM; AID 651687; AlphaScreen anti-acetyl-lysine; with virally co-expressed GCN5 acetyltransferase;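 active = every replicate shows inhibition of at least 40%; inconclusive = mean inhibition at least 40% but some replicate below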
FN deposition inh = fibronectin deposition inhibition | AH1F fibroblasts, Alexa488-fibronectin deposition fluorescence, overnight | inhibition, % at 12.6 µM | actives 0.086% (n = 350,000) | AID 743247;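 active = mean inhibition across replicates of 30% or more, regardless of how many single replicates reach that level; inconclusive = mean under 30% yet at least half of replicates reach 30%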
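Material: AH1F fibroblast monolayer depositing Alexa488-labelled fibronectin into matrix / Amount: 10000 AH1F cells per well / Signal: fluorescence 485/525 nm / Medium: DMEM, 2% serum / Compound: single dose, pinned / Incubation: 1 h cell adhesion before compound, then overnight fibronectin incubation / Reagent: Alexa488-FN, 24 nM final / Read-out: inhibition of fibronectin deposition signal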
CFTR F508del cor = correctors of CFTR F508del function in bronchial epithelial cells | CFBE cells, YFP halide quenching; stimulated with forskolin plus potentiator P3; % fluorescence drop versus neutral controls | activity (quench increase), % at 7.58 µM | actives 0.36% (n = 350,000) | AID 720511;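 active = mean added fluorescence quench of at least 8% versus neutral control, with both replicates also reaching 8%; inconclusive = only one of the mean or replicate conditions met; inactive = mean below 8% and not both replicates reaching 8%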;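 also: cells transiently co-express mutant CFTR-F508del with the halide-sensitive YFP; corrector assay measuring rescue of mutant channel to the surface after 24 h compound exposure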
Cneo AK release = causes C. neoformans cell lysis; adenylate kinase release luminescence, 4 h; normalised: neutral wells 0, clomiphene wells 100; lysis activity, % at 15 µM; actives 0.2% (n = 360,000); AID 651654;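 active = mean lysis activity across replicates of at least 80%, whatever share of replicates individually reach that level; inactive = mean lysis activity below 80%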
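Material: C. neoformans cells | Amount: Yeast cell density of 5 × 10^6 cells/mL | Medium: Fresh YPD growth medium | Dosing: Single dose | Times: Static 4 h at 37 °C with compound, 1 h detection | Detection: AK luminescence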
Xi reactivation = activators of X-chromosome reactivation in mouse fibroblasts; XiGFP mouse fibroblasts, % GFP-positive cells imaging, 3 d; cells co-treated with 5-aza-dC sensitizer; scaled so ellipticine positive control = 100%; activation, % at 7.58 µM; actives 0.055% (n = 360,000); AID 743238;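 active = mean normalized replicate activation at least 10% and every replicate at or above 10%; inconclusive = only one of the two criteria met; inactive = mean below 10% and not all replicates reach 10%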
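Material: XiGFP fibroblasts, SV40-immortalized. Buffer or medium: DMEM plus 5-aza-dC sensitizer. Compound: single concentration per compound, delivered by pin transfer. Times: 3 days compound exposure. Controls: ellipticine 6 µM.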
Of the large screens only hits and unclear results are named; the others gave an inactive call.

CCNC(=O)Nc1ccc2c(c1)C(=O)N(C)[C@@H]1CC[C@H](CC(=O)N[C@@H](C)c3ccccc3)O[C@@H]1CO2	DENV2 CPE inconclusive, Cneo AK release 193.2 (no result: PGC1a acetyl inh, FN deposition inh, CFTR F508del cor)
CCOc1cc(/C=N/NC(=O)C(=O)NC2CC2)cc(Br)c1O	DENV2 CPE 47 (no result: CFTR F508del cor)
Cc1ccnc2c1ccc1cccnc12	CFTR F508del cor 9.4 (no result: PGC1a acetyl inh, FN deposition inh)
C[C@@H]1CN([C@H](C)CO)C(=O)c2cc(C3=CCCCC3)cnc2O[C@H]1CN(C)Cc1ccccn1	none
COc1ccc(NC(=O)N[C@H]2CC[C@@H](CCn3cc(-c4ccc(OC)cc4)nn3)O[C@H]2CO)cc1	none
CS(=O)(=O)N1CC2(C1)[C@H](c1ccccc1)[C@H](CO)N2Cc1ccccn1	none (no result: FN deposition inh, Cneo AK release)
C[C@H]1CN([C@@H](C)CO)S(=O)(=O)c2ccc(C#CC3CC3)cc2O[C@@H]1CN(C)Cc1ccncc1	DENV2 CPE 42
NC(N)=NN=C(c1ccc(F)cc1)c1ccc(C(F)(F)F)cc1	CFTR F508del cor 13 (no result: FN deposition inh, Cneo AK release)
COc1ccc(NC(=O)C2CCCN2C(=O)NCc2ccccc2)cc1OC (stereo not drawn)	none (no result: DENV2 CPE, PGC1a acetyl inh, CFTR F508del cor, Cneo AK release, Xi reactivation)
CCOc1cc(/C=N/NC(=O)N/N=C/c2ccc(O)c(OCC)c2)ccc1O	CFTR F508del cor 11 (no result: PGC1a acetyl inh, Cneo AK release)
COc1ccc(CNC(=O)CCS(=O)(=O)c2ccc3c(c2)NC(=O)C(C)S3)cc1 (stereo not drawn)	none (no result: PGC1a acetyl inh)
COc1ccc2c3c(n(C)c2c1)[C@@H](CO)N(C(=O)CC1CC1)CC31CN(C(=O)CC2CC2)C1	none (no result: PGC1a acetyl inh, FN deposition inh, Cneo AK release)
C[C@@H]1CN([C@@H](C)CO)C(=O)c2cc(N(C)C)ccc2O[C@H]1CN(C)CC1CCCCC1	none
COc1ccccc1N1CCN(Cc2cnc3ccc(Cl)cn23)CC1	DENV2 CPE 32.0
C[C@H]1CCCCO[C@H](CN(C)C(=O)CCCN(C)C)[C@@H](C)CN([C@@H](C)CO)C(=O)c2cc(NC(=O)Cc3ccccc3)ccc2O1	DENV2 CPE 29.0
CO[C@@H]1CN(C)C(=O)c2cc(NC(=O)c3ccc4c(c3)OCO4)ccc2OC[C@@H](C)N(CCC(F)(F)F)C[C@H]1C	DENV2 CPE 23
CCC(=O)N(C)C[C@@H]1Oc2ncc(C#Cc3ccccc3)cc2C(=O)N([C@H](C)CO)C[C@@H]1C	none
CN(C)CCCN1C(=O)c2cccc3c(Br)ccc(c23)C1=O	none (no result: PGC1a acetyl inh, Cneo AK release)
C[C@H](CO)N1C[C@H](C)[C@H](CN(C)Cc2ccncc2)Oc2ccc(NC(=O)Nc3ccc(C(F)(F)F)cc3)cc2C1=O	none (no result: FN deposition inh)
Oc1cc(Nc2ccccc2)cc2cccnc12	none (no result: FN deposition inh)
Cc1ccc(F)cc1S(=O)(=O)N[C@@H]1CCN(Cc2cccc3[nH]ccc23)C1	none (no result: PGC1a acetyl inh, FN deposition inh, Xi reactivation)
COC(=O)C[C@H]1CC[C@H]2[C@@H](COc3ccc(NC(=O)c4cnccn4)cc3C(=O)N2C)O1	DENV2 CPE 143.6
CN(C)CCOc1ccc2c(c1)C(=O)C(=Cc1ncc([N+](=O)[O-])n1C)C2	PGC1a acetyl inh 92.6
CCOc1ccc(Cl)cc1S(=O)(=O)n1cnc2ccccc21	none (no result: DENV2 CPE, FN deposition inh, CFTR F508del cor, Xi reactivation)
O=C(NC1CCC1)[C@H]1[C@H](CO)[C@H]2Cn3c(ccc(/C=C/c4ccccc4)c3=O)[C@H]2N1Cc1cncnc1	none (no result: PGC1a acetyl inh, FN deposition inh, CFTR F508del cor)
COc1ccc(S(=O)(=O)N(C)C[C@H]2OCCCC[C@H](C)Oc3ccc(NS(C)(=O)=O)cc3C(=O)N([C@@H](C)CO)C[C@H]2C)cc1	none (no result: FN deposition inh)
O=C(CN1CCOCC1)NCC[C@H]1CC[C@H](NC(=O)Cc2ccccn2)[C@H](CO)O1	none
O=C(Nc1ccc2ccccc2c1)[C@@H]1C[C@H]1[C@@H](NP(=O)(c1ccccc1)c1ccccc1)c1ccccc1	DENV2 CPE 40.3 (no result: PGC1a acetyl inh)
O=C1OCC2=C1C(c1ccc3c(c1)OCO3)c1cc3c(cc1O2)OCO3 (stereo not drawn)	CFTR F508del cor 9.8 (no result: PGC1a acetyl inh, Cneo AK release)
O=C(CSc1nc2c(oc3ccccc32)c(=O)n1CC1CCCO1)NCc1ccccc1 (stereo not drawn)	DENV2 CPE 71.9
COCC(=O)N1C[C@H](C)[C@H](OC)CN(C)C(=O)c2ccc(NC(=O)c3cnccn3)cc2OC[C@H]1C	none (no result: Cneo AK release)
CCCN1C[C@H](C)[C@H](OC)CN(C)C(=O)c2ccc(NC(=O)c3ccccc3F)cc2OC[C@H]1C	none
Cc1ccc(N(C)C(=O)N2CCN(S(=O)(=O)c3ccc(C)cc3)CC2)cc1	DENV2 CPE 59
CC=Cc1ccc2n(c1=O)C[C@@H]1[C@@H](CO)[C@H](C(=O)NCCC)N(CC3CC3)[C@H]21 (mixture of isomers)	none (no result: PGC1a acetyl inh, FN deposition inh)
COc1ccc(NC(=O)N[C@H]2CC[C@@H](CCNC(=O)Nc3cc(F)ccc3F)O[C@H]2CO)cc1	none
Cc1ccc(C(=O)OCC(=O)Nc2ccccc2C(F)(F)F)cc1S(=O)(=O)N1CCCCC1	DENV2 CPE 101.1
CCc1cc(OCCN(C)C)ccc1Cl	none (no result: FN deposition inh, Cneo AK release)
O=C1CCCC/C=C\C[C@H](CC(=O)N(CCO)Cc2ccccc2)C(=O)NC[C@H](c2ccccc2)O1	DENV2 CPE 130 (no result: PGC1a acetyl inh)
COC(=O)N1CCCCC1c1cc(C(=O)Nc2ccc(OC)cc2C)no1 (stereo not drawn)	DENV2 CPE 50.6
COc1ccc(CN(C)C[C@@H]2OCCCC[C@H](C)Oc3ccc(NC(=O)CCC(F)(F)F)cc3C(=O)N([C@H](C)CO)C[C@H]2C)cc1	DENV2 CPE 62 (no result: FN deposition inh)
C[C@H](CO)N1C[C@H](C)[C@@H](CN(C)Cc2ccc3c(c2)OCO3)OCCCC[C@H](C)Oc2ccc(NS(=O)(=O)c3cccs3)cc2C1=O	none (no result: FN deposition inh)
O=C(Cc1ccccn1)NCC[C@@H]1CC[C@H](NC(=O)Nc2ccc(C(F)(F)F)cc2)[C@H](CO)O1	PGC1a acetyl inh 77.9, CFTR F508del cor 12.0
CN(C)CCNc1ncnc2c1cnn2-c1ccc(Cl)cc1	DENV2 CPE 39.7
C[C@@H](NC(=O)c1ncn(C)c1C(=O)N[C@H](C)c1ccccc1)c1ccccc1	DENV2 CPE 89.8
C[C@H]1CCCCO[C@H](CN(C)Cc2ccc3c(c2)OCO3)[C@@H](C)CN([C@@H](C)CO)C(=O)c2cc(NC(=O)Nc3cccc4ccccc34)ccc2O1	none (no result: FN deposition inh)
Cc1nc(C)c(CC(=O)N/N=C/c2ccc(O)cc2)c(=O)[nH]1	DENV2 CPE 31.3 (no result: PGC1a acetyl inh, Cneo AK release)
C[C@H](CO)N1C[C@H](C)[C@@H](CN(C)Cc2ccc(-c3ccccc3)cc2)Oc2ccc(NC(=O)Nc3ccc(C(F)(F)F)cc3)cc2C1=O	Cneo AK release 98.7 (no result: FN deposition inh)
